From ChEMBL document CHEMBL1149546, “(2R,3S)-(+)- and (2S,3R)-(-)-Halofuginone lactate: synthesis, absolute configuration, and activity against Cryptosporidium parvum” (Bioorg Med Chem Lett, 2007)
Active and inactive are the calls of the source. No cut-off for these calls is given here.

Tests used:
Cryptosporidium parvum [1] = experiment: Antiprotozoal activity against Cryptosporidium parvum; type: functional, organism-based
Summary of the method: (§1)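 C. parvum development measured in host-cell culture across three independent compound dilution series, with monensin as positive control. The read-out was parasite foci area, with control and test cultures normalized to 100,000 µm² of foci area.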

Cryptosporidium parvum [2] = experiment: Antiprotozoal activity against Cryptosporidium parvum at 0.8 nM; type: functional, organism-based; summary of the method: as §1
Mus musculus [3] = experiment: Toxicity in Crl:NMRI mouse at 10 mg/kg, po; type: organism-based; set-up: dose 10 mg/kg, route oral; conditions: in vivo
Summary of the method: (§2)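 Single oral doses of lactate salts (5, 10 and/or 20 mg/kg bodyweight) were given to 4-week-old female Crl:NMRI mice, n = 3 per group. Moribund mice were euthanized.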

Mus musculus [4] = experiment: Toxicity in Crl:NMRI mouse at 5 mg/kg, po; type: organism-based; set-up: dose 5 mg/kg, route oral; conditions: in vivo; summary of the method: as §2
Cryptosporidium parvum [5] = experiment: Antiprotozoal activity against Cryptosporidium parvum up to 6 nM; type: functional; summary of the method: as §1
Mus musculus [6] = experiment: Toxicity in Crl:NMRI mouse at 20 mg/kg, po; type: organism-based; set-up: dose 20 mg/kg, route oral; conditions: in vivo; summary of the method: as §2

O=C(CC1NCCCC1O)Cn1cnc2cc(Br)c(Cl)cc2c1=O (racemic; form 2)
Activity (Cryptosporidium parvum [1]): Active | Activity (Cryptosporidium parvum [2]): inactive

CC(O)C(=O)O.O=C(C[C@H]1NCCC[C@@H]1O)Cn1cnc2cc(Br)c(Cl)cc2c1=O
Activity (Cryptosporidium parvum [1]): Active | Activity (Cryptosporidium parvum [2]): inactive | Activity (Mus musculus [3]): Toxic | Activity (Mus musculus [4]): Toxic

Br.O=C(CC1NCCCC1O)Cn1cnc2cc(Br)c(Cl)cc2c1=O (racemic; form 2) [HALOFUGINONE HYDROBROMIDE]
Activity (Cryptosporidium parvum [5]): 80%

CC(O)C(=O)O.O=C(C[C@@H]1NCCC[C@H]1O)Cn1cnc2cc(Br)c(Cl)cc2c1=O
Activity (Mus musculus [6]): Not Active

O=C(CC1NCCCC1O)Cn1cnc2cc(Br)c(Cl)cc2c1=O (racemic; form 1)
Activity (Cryptosporidium parvum [1]): Active | Activity (Cryptosporidium parvum [2]): inactive

CC(O)C(=O)O.O=C(CC1NCCCC1O)Cn1cnc2cc(Br)c(Cl)cc2c1=O (racemic; form 1) [HALOFUGINONE LACTATE]
Activity (Cryptosporidium parvum [5]): 80%
